# From PubChem BioAssay
# M1 ag: activates human CHRM1 receptor. P11229. CHO-K1 hM1, Fluo-8 calcium fluorescence, agonist mode; 0% DMSO, 100% acetylcholine EC100. activation, % at 3 µM. actives 0.33% (n = 360,000);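 active means activation above the run's mean compound activation plus 3 SD, cut at about 16% in these data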;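 further: peak over basal fluorescence ratio within a 140 s kinetic read after compound addition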
# CHRM1 PAM: positive allosteric modulators of human M1 muscarinic receptor; CHO-K1 hM1, Fluo-8 calcium fluorescence, ACh EC20; 0% = ACh EC20, 100% = maximal ACh; actives 0.088% (n = 360,000); activation, % at 3 µM; P11229; in the data active means activation above about 19%, passing the limit was not always enough
# TAAR1 ag: agonists of human TAAR1; Q96RJ0; CHO RD-HGA16 TAAR1, Fluo-8 calcium fluorescence; vehicle wells 0%, saturating PEA agonist 100%; activation, % at 3 µM; actives 0.99% (n = 360,000); AID 624467;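 active means activation above the mean activation of all test compounds in the run plus 3 SD, cut at about 38% in these data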
# Target sequence (Q96RJ0 whole entry, looked up): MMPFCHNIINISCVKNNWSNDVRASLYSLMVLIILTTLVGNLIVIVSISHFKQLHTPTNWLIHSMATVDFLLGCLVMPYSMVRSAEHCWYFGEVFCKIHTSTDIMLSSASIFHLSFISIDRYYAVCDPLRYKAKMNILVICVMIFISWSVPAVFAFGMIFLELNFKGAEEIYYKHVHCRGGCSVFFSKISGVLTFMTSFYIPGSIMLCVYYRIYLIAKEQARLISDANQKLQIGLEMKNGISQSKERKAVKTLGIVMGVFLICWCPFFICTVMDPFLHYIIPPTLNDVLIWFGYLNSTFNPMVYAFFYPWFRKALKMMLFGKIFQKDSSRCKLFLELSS
#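 Repeats: no replicates (n 1) | Material: CHO-derived RD-HGA16 cells with stable Gα16 and human TAAR1 | Technique: Kinetic Fluo-8 calcium fluorescence | Schedule: 17-24 h seeding, 75 min 37 °C dye, 30 min RT | Evaluation: % activation from peak over basal fluorescence ratio, DMSO-to-PEA scaled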
# TAAR1 antagonist: antagonists of human TAAR1; inhibition, % at 3 µM; CHO RD-HGA16 TAAR1, Fluo-8 calcium fluorescence, antagonist; actives 1.5% (n = 360,000);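 active means inhibition above a per-plate cutoff, the mean inhibition of test compounds on that plate plus 3 SD, cut at about 49% in these data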;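 further: 0% = DMSO plus EC80 beta-PEA response and 100% = DMSO alone without agonist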
#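 Test system – hTAAR1-expressing CHO RD-HGA16 cells, Gα16-coupled · Reagent – β-PEA at EC80 concentration, post-compound challenge · Compound dosing – 3 µM, single point · Timing – 140 s kinetic read after compound, 140 s after agonist · Detection – Fluo-8 intracellular calcium dye fluorescence, real-time kinetic reads · Control set – DMSO and EC80 PEA controls · Repeats – n of 1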
# M1 antag: blocks human M1 muscarinic receptor; CHO-K1 hM1, Fluo-8 calcium fluorescence, ACh EC80 antagonist; inhibition, % at 3 µM; actives 1.3% (n = 360,000);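 active means percent inhibition above its own plate's cutoff, namely the mean of that plate's compound wells plus 3 SD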;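 further: peak over basal fluorescence ratio during 140 s after agonist addition; 0% = ACh EC80 plus DMSO and 100% = DMSO alone without agonist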
# * hit, by the source's call; . = no result given. Most compounds without a hit are left out; they make up all but 3.4% or so of the library.
SMILES,M1 ag,CHRM1 PAM,TAAR1 ag,TAAR1 antagonist,M1 antag
CC1(C)Cc2cccc(OCC(=O)Nc3ccccc3N3CCOCC3)c2O1,-3,-13,13,8,30*
NC(c1cccc(F)c1)c1nc(-c2ccc(Cl)cc2)cs1 (stereo unspecified),-2,-3,6,-18,1
N=c1c2c3c(sc2nc2n1CCCCC2)CCCCC3,-4,-21,9,9,92*
CC(C)NS(=O)(=O)c1ccc(OCC(=O)Nc2ccc3c(c2)OCO3)c(Cl)c1,2,6,6,33,-37
CCC(C(=O)OCC(=O)C1(O)CCC2C3CCC4=CC(=O)CCC4(C)C3C(O)CC21C)C(C)C (stereo unspecified),-2,-30,14,62*,84*
OC1CCC(Nc2ccn3nc(-c4cccc(Cl)c4)cc3n2)CC1 (stereo unspecified),-1,0,11,-15,-3
CN1C[C@@H]2C(c3ccc(Cl)nc3)C3(c4ccccc4)CC2(C3)[C@H]1c1ccccc1 (stereo partly specified),-14,-40,13,-1,84*
COc1cc2c(cc1OC)[N+]([O-])=C(c1ccccc1)C2=O,.,.,0,-1,.
CCOc1cc(CN2CCCC(C(=O)c3cccc(C(F)(F)F)c3)C2)ccc1O (stereo unspecified),-8,-22,0,10,32*
O=C(/C(=C/c1ccc(Cl)cc1)c1nc2ccccc2[nH]1)c1cccs1,-11,-36,.,.,94*
OCc1ccccc1-c1nc(NCc2ccccc2)nc2ccsc12,5,7,0,9,-7
Cc1cc2nc3c(=O)n(CCc4ccccc4)c(=O)[nH]c3nc2cc1N,10,0,39*,43,10
Cc1ccccc1-c1csc(C(O)c2cccnc2)n1 (stereo unspecified),-1,4,1,-23,-9
CCCCc1c(-c2ccc(OC)cc2)ncn1CCc1ccccc1OC,.,.,24,50*,.
NC(=O)c1cccc(-c2ccnc3c2CC(C(=O)Nc2ccc(Cl)cc2)O3)c1 (stereo unspecified),0,-2,7,8,5
COc1ccccc1S(=O)(=O)Cc1ccc(C(=O)N2CCN(c3ccccc3)CC2)o1,11,-9,23,14,10
O=C(CNC(=O)c1ccccc1)OCC(=O)c1c[nH]c2ccccc12,1,3,40*,22,-1
Cc1ccc2nc(-c3ccccc3)c(Cc3cccc(Cl)c3)n2c1,-6,-5,1,3,4
COC(=O)[C@]1(Cc2ccccc2)NC=C(C(=O)c2ccc(F)cc2)[C@@H]1c1ccccc1,.,.,1,4,.
CC(=O)c1ccc(NC(=O)COC(=O)c2c3c(nc4ccccc24)/C(=C\c2cccs2)CCC3)cc1,-5,-8,8,58*,18
Cc1ccc(NC(=O)CSc2nn(-c3ccccc3)c(=S)s2)cc1S(=O)(=O)N(C)C,-1,-12,10,51*,25*
O=[N+]([O-])c1ccc(Nc2ccccc2)c2nonc12,6,-4,6,10,-1
CCN(CC)CCNC(=O)c1ccc(NC(=O)c2ccc(COc3ccccc3)cc2)cc1,-6,-24,4,52*,53*
CCCCCNC(=O)C1C(=O)Nc2ccccc2C(=O)N1c1c(C)cccc1C (stereo unspecified),.,.,1,8,.
CC(=O)CCc1ccc(OCCCCN2CCC(Cc3ccccc3)CC2)cc1,-6,-24,6,-6,60*
SMILES,M1 ag,CHRM1 PAM,TAAR1 ag,TAAR1 antagonist,M1 antag
CC(=O)Nc1cc(-c2ccc(N(C)C)cc2)cn2c(-c3ccc(F)cc3)cnc12,1,3,12,25,5
CCOC(=O)c1c(C)[nH]c(C(=O)CN2C(=O)NC(C)(C)C2=O)c1C,-2,-2,4,-30,13
COc1ccc(N=Nc2nc3ccc(Br)cc3n2C)cc1,17*,-3,15,-4,8
COCC(=O)Nc1ccc2c(c1)[C@H]1C[C@@H](CC(=O)NCC3CC3)O[C@H](CO)[C@H]1O2,.,.,0,-1,.
CCN(CC)c1ccc(/C=C(\C#N)c2ccccn2)cc1,-6,-13,.,.,10
CCC(=O)c1ccc2c(c1)N(CCCN(C)C)c1ccccc1S2,-5,-25,7,-1,94*
Cc1cc(O)c(-c2cc(C(=O)Nc3ccc(S(=O)(=O)N4CCOCC4)cc3)[nH]n2)cc1C,-3,6,16,23,0
CN(C)CCNc1nc2sc3c(c2c(=O)n1CCc1ccccc1)CCCCC3,6,-7,40*,36,23
C=CC[C@@H](Cc1ccc(F)cc1)C(=O)OC[C@H]1CCCN1C(=O)[C@H](CC=C)CC(=O)N[C@H](CO)Cc1ccccc1,1,12,13,50*,3
COc1cc(CCC(=O)NNC(=O)c2ccc(Cl)cc2)cc(OC)c1OC,-1,10,2,-7,-7
COc1ccc(-c2nn(-c3ccccc3)cc2C(=O)N2CCN(S(=O)(=O)c3ccccc3C#N)CC2)cc1,-4,0,4,50*,2
COc1ccc(S(=O)(=O)N(Cc2ccccc2)Cc2nc3ccccc3c(=O)[nH]2)cc1,-5,0,12,30,-16
O=C(COc1ccccc1Br)Nc1ccc(S(=O)(=O)N2CCCC2)cc1,-4,-29,12,23,42*
COc1ccc(C2C(C(=O)c3ccccc3)N3c4ccccc4C=CC3C2[N+](=O)[O-])cc1 (stereo unspecified),1,-8,43*,19,10
Cc1ccc(C(C)C)c(OCC(O)CN(C)Cc2ccccc2)c1 (stereo unspecified),-2,-9,16,-2,12
Cc1ccc(C(=O)N(CCc2ccccc2)Cc2ccccc2)cc1S(=O)(=O)N1CCOCC1,-1,7,8,40,4
C=C(C)COc1ccc(-c2ncnc(C(F)(F)F)c2-c2ccccc2)c(O)c1,-11,-26,1,32,37*
CCN1C(=O)N/C(=C/c2ccc(Sc3ccc(C)cc3)o2)C1=O,0,-6,18,65*,15
CN1CCCN(Cc2ccccc2C(F)(F)F)CC1,-7,-25,8,9,29*
CN1C[C@@H]2[C@@H]3C(=O)N(C)C(=O)[C@@H]3[C@](C)(C1=O)N2C(=O)c1ccc(Br)cc1,-3,7,2,7,-7
CCOC(=O)C1(C)CCCN(C(=O)c2cccc(C#N)c2)C1 (stereo unspecified),-1,6,2,-14,-16
